Results taken from PMC2947842 (Bioorganic & medicinal chemistry, 2010).
Positions of bridges follow the written chain, without caps; N, C: chain ends. Non-standard residues stand in square brackets, D forms with d. Residues, ends and D or L forms follow the SMILES beside them.

Tested on: B16/F1 melanoma cells
Assay: Clonogenic cytotoxicity
Type: cell-based, murine
Settings: 0.1 μM peptide, 3 h incubation at 37 °C, colonies after 6 days
In short: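 B16/F1 cells seeded at 200 cells/well and exposed for 3 h at 37 °C in culture medium to 0.1 μM test peptide, comparator peptides, or medium alone. Washed twice with PBS and regrown in medium for 6 days. Fixed in methanol:glacial acetic acid (3:1), hematoxylin-stained, and scored by microscope; colonies over 50 cells counted as survivors. Survival normalized to untreated (100%). Unpaired Student t-test, p<0.05.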

Row | Compound | Decrease in clonogenic survival in comparison with the untreated group
1 | CC(C)[C@H](NC(=O)[C@@H]1CCCN1C(=O)[C@H](CCCNC(=N)N)NC(=O)[C@H](CS)NC(=O)[C@H](Cc1c[nH]c2ccccc12)NC(=O)[C@H](CCCNC(=N)N)NC(=O)[C@@H](Cc1ccccc1)NC(=O)[C@H](Cc1c[nH]cn1)NC(=O)[C@H](CCC(=O)O)NC(=O)[C@H](CS)NC(=O)[C@H](CS)NC(=O)[C@H](CCCNC(=N)N)NC(=O)[C@@H]1CC(=O)N[C@@H](CCCNC(=N)N)C(=O)NCC(=O)N[C@@H](CC(=O)O)C(=O)N[C@H](Cc2ccc(O)cc2)C(=O)N1)C(N)=O [RGD-Arg-(Arg^11)CCMSH] (RGD[dY]DRCCEH[dF]RWCRPV-NH2; lactam N-5; C-terminus assumed) | 62%
2 | [Cys^3,4,10, D-Phe^7, Arg^11]α-MSH3-13 [(Arg^11)CCMSH] | 11%
